Test results from ChEMBL document CHEMBL3875163, “Novel urea and bis-urea primaquine derivatives with hydroxyphenyl or halogenphenyl substituents: Synthesis and biological evaluation” (Eur J Med Chem, 2016).
Converted amounts (≈) assume the structure as drawn.

Tests used:
[1] = Growth inhibition of mouse L1210 cells after 72 hrs by MTT assay; assay type: functional, cell-based; conditions: L1210, 72 h
[2] = Growth inhibition of human Molt4/C8 cells after 72 hrs by MTT assay; assay type: functional, cell-based; conditions: MOLT-4, 72 h
[3] = Growth inhibition of human CEM cells after 72 hrs by MTT assay; assay type: functional, cell-based; conditions: CCRF-CEM
[4] = Growth inhibition of human HeLa cells after 72 hrs by MTT assay; assay type: functional, cell-based
[5] = Growth inhibition of human MIAPaCa2 cells after 72 hrs by MTT assay; assay type: functional, cell-based; conditions: MIA PaCa-2, 72 h
[6] = Growth inhibition of human NCI-H460 cells after 72 hrs by MTT assay; assay type: functional, cell-based; conditions: NCI-H460, 72 h
In short: (§1)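 Modified NCI DTP protocol: cells in DMEM with 10% FBS, 2 mM glutamine, antibiotics, 37 °C, 5% CO2; seeded 1 × 10^4 to 3 × 10^4 cells/ml on day 0, exposed to five 10-fold dilutions (10^-8 to 10^-4 M) for 72 h; solvent control. MTT read-out; quadruplicate points in three experiments; IC50 by linear regression of growth percentages bracketing 50%.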

[7] = Growth inhibition of human SW620 cells after 72 hrs by MTT assay; assay type: functional, cell-based; conditions: SW-620, 72 h; in short: as §1
[8] = Growth inhibition of human MCF7 cells after 72 hrs by MTT assay; assay type: functional, cell-based; conditions: MCF7, 72 h; in short: as §1
[9] = Antioxidant activity assessed as DPPH radical scavenging activity at 100 uM after 20 mins relative to control; assay type: functional
In short: (§2)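 Compound in DMSO added to DPPH in absolute ethanol, 0.1 mM final; absorbance at 517 nm after 20 and 60 min at room temperature. At least triplicate.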

[10] = Antioxidant activity assessed as DPPH radical scavenging activity at 100 uM after 60 mins relative to control; assay type: functional; in short: as §2
[11] = Antioxidant activity assessed as inhibition of AAPH-induced linoleic acid lipid peroxidation at 1 x 10^-4 M by UV-absorbance method relative to control; assay type: functional
In short: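 Linoleic acid peroxidation: 16 mM sodium linoleate dispersion in 0.05 M phosphate buffer pH 7.4 at 37 °C under air, initiated by AAPH (40 mM solution); compound at 1 × 10^-4 M; oxidation followed at 234 nm. At least triplicate.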

Glycine max = assay: Inhibition of soybean LOX assessed as reduction in conversion of sodium linoleate to 13-hydroperoxylinoleic acid at 1 x 10^-4 M relative to control
In short: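 Soybean lipoxygenase incubated at room temperature with sodium linoleate (0.1 mM) and test compound (DMSO stocks); formation of 13-hydroperoxylinoleic acid read at 234 nm. Single-point screening at 1 × 10^-4 M; IC50 from several concentrations. At least triplicate.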

Staphylococcus aureus [12] = assay: Antibacterial activity against Staphylococcus aureus ATCC 6538 after 18 hrs by serial microdilution broth assay; assay type: functional; conditions: ATCC 6538, 18 h
In short: (§3)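 Broth microdilution MIC per EUCAST for aerobic bacteria in Mueller-Hinton broth, serial dilution 1000 to 0.78125 µg/ml from 10 mg/ml DMSO stocks. Inoculum from trypticase soy broth cultures (18 h, 37 °C), set to 0.5 McFarland in PBS pH 7.4, diluted 1:10. 18 h aerobic incubation at 35 °C in dark, then TTC 0.5 mg/ml for 3 h, HCl-isopropanol, A490. MIC = lowest concentration giving 50% inhibition versus untreated; duplicates.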

Staphylococcus aureus [13] = assay: Antibacterial activity against methicillin sensitive Staphylococcus aureus ATCC 25923 after 18 hrs by serial microdilution broth assay; assay type: functional; conditions: ATCC 25923, 18 h
In short: (§4)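 EUCAST-based broth microdilution in Mueller-Hinton broth. Glycerol stock cultures grown in trypticase soy broth 18 h at 37 °C; inoculum in PBS pH 7.4 at 0.5 McFarland, diluted 1:10 in broth. Compounds from DMSO stocks, 1000 to 0.78125 µg/ml; 18 h aerobic, 35 °C, dark. TTC 0.5 mg/ml added, 3 h, then HCl/isopropanol, A490. MIC = lowest concentration giving 50% inhibition vs untreated; duplicates, averaged.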

Staphylococcus aureus [14] = assay: Antibacterial activity against methicillin sensitive Staphylococcus aureus ATCC 25213 after 18 hrs by serial microdilution broth assay; assay type: functional; conditions: ATCC 25213, 18 h; in short: as §3
Staphylococcus aureus [15] = assay: Antibacterial activity against methicillin resistant Staphylococcus aureus MFBF 10682 after 18 hrs by serial microdilution broth assay; assay type: functional; conditions: MFBF 10682, 18 h; in short: as §4
Staphylococcus aureus [16] = assay: Antibacterial activity against methicillin resistant Staphylococcus aureus MFBF 10679 after 18 hrs by serial microdilution broth assay; assay type: functional; conditions: MFBF 10679, 18 h; in short: as §4
Enterococcus faecalis [17] = assay: Antibacterial activity against vancomycin susceptible Enterococcus faecalis ATCC 29212 after 18 hrs by serial microdilution broth assay; assay type: functional; conditions: ATCC 29212, 18 h; in short: as §3
Enterococcus faecalis [18] = assay: Antibacterial activity against vancomycin resistant Enterococcus faecalis MFBF 11419 after 18 hrs by serial microdilution broth assay; assay type: functional; conditions: MFBF 11419, 18 h; in short: as §4
Bacillus pumilus = assay: Antibacterial activity against Bacillus pumilus NCTC 8241 after 18 hrs by serial microdilution broth assay; assay type: functional; conditions: NCTC 8241, 18 h; in short: as §3
Bacillus cereus = assay: Antibacterial activity against Bacillus cereus ATCC 11778 after 18 hrs by serial microdilution broth assay; assay type: functional; conditions: ATCC 11778, 18 h; in short: as §3
Bacillus spizizenii = assay: Antibacterial activity against Bacillus subtilis ATCC 6633 after 18 hrs by serial microdilution broth assay; assay type: functional; conditions: ATCC 6633, 18 h; in short: as §3
Pseudomonas aeruginosa [19] = assay: Antibacterial activity against Pseudomonas aeruginosa ATCC 9027 after 18 hrs by serial microdilution broth assay; assay type: functional; conditions: ATCC 9027, 18 h; in short: as §4
Pseudomonas aeruginosa [20] = assay: Antibacterial activity against Pseudomonas aeruginosa ATCC 27853 after 18 hrs by serial microdilution broth assay; assay type: functional; conditions: ATCC 27853, 18 h; in short: as §3
Pseudomonas aeruginosa [21] = assay: Antibacterial activity against multi-drug resistant Pseudomonas aeruginosa MFBF after 18 hrs by serial microdilution broth assay; assay type: functional; in short: as §4
Escherichia coli = assay: Antibacterial activity against Escherichia coli ATCC 10535 after 18 hrs by serial microdilution broth assay; assay type: functional; conditions: ATCC 10535, 18 h; in short: as §3
Candida albicans = assay: Antifungal activity against Candida albicans ATCC 90028 after 18 hrs by serial microdilution broth assay; assay type: functional; conditions: ATCC 90028, 18 h
In short: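 Yeast microdilution in RPMI 1640 with glutamine plus 2% glucose, 1000 to 0.78125 µg/ml from 10 mg/ml DMSO stocks. Growth read with XTT (10 mg/ml) mixed 7:1 with menadione (1 mg/ml in acetone), absorbance at 540 nm. MIC taken as lowest concentration giving 50% growth inhibition versus untreated cells; tests in duplicate.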

[22] = Hemolytic activity against human RBC at 100 ug/ml after 1 hr relative to control; assay type: ADME, cell-based, Erythrocyte; conditions: red blood cells (RBC), read-out: Activity
[23] = Cytotoxicity against HEK cells assessed as reduction in cell viability at 3.125 to 25 ug/ml after 24 hrs by MTT assay; assay type: toxicity, cell-based; conditions: human, hek293, 24 h
In short: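 HEK 293 cells, 5 × 10^3 per well, treated next day for 24 h with compound (range within 200 to 1.5625 µg/ml). MTT 0.5 mg/ml in DMEM/10% FBS, 4 h at 37 °C, 5% CO2; formazan in DMSO, A570. Viability as percent of untreated control; triplicates, three independent experiments.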

For COc1cc(NC(C)CCCNC(=O)Nc2cc(C(F)(F)F)cc(C(F)(F)F)c2)c2ncccc2c1 (centres undefined), the IC50 [1] was 3.5 µM, the IC50 [2] was 12 µM and the IC50 [3] was 4.1 µM. For the same compound, the IC50 [4] was 3.1 µM, the IC50 [5] was 4.7 µM and the IC50 [6] was 8.3 µM. For the same compound, the IC50 [7] was 3.9 µM, the IC50 [8] was 1.6 µM and the Activity [9] was 51.7%. It also gave an Activity [10] of 55.2%, an inhibition [11] of 90.2% and an inhibition (Glycine max) of 42.3%. It also gave an MIC50 (Staphylococcus aureus [12]) of 1.6 µg/mL (≈ 3.11 µM), an MIC50 (Staphylococcus aureus [13]) of 6.3 µg/mL (≈ 12.2 µM) and an MIC50 (Staphylococcus aureus [14]) of 12.5 µg/mL (≈ 24.3 µM). The MIC50 (Staphylococcus aureus [15]) was over 100 µg/mL, the MIC50 (Staphylococcus aureus [16]) was over 100 µg/mL and the MIC50 (Enterococcus faecalis [17]) was over 100 µg/mL. For the same compound, the MIC50 (Enterococcus faecalis [18]) was over 100 µg/mL, the MIC50 (Bacillus pumilus) was 12.5 µg/mL (≈ 24.3 µM) and the MIC50 (Bacillus cereus) was 100 µg/mL (≈ 194 µM). It also gave an MIC50 (Bacillus spizizenii) of over 100 µg/mL, an MIC50 (Pseudomonas aeruginosa [19]) of 100 µg/mL (≈ 194 µM) and an MIC50 (Pseudomonas aeruginosa [20]) of 12.5 µg/mL (≈ 24.3 µM). It also gave an MIC50 (Pseudomonas aeruginosa [21]) of over 100 µg/mL, an MIC50 (Escherichia coli) of over 100 µg/mL and an MIC50 (Candida albicans) of over 100 µg/mL. The hemolysis at 1 h, 100 ug/ml [22] was under 1% and the Activity [23] was “Toxic”.
